Data reported in ChEMBL document CHEMBL4196129, “Structural Optimization and Characterization of Potent Analgesic Macrocyclic Analogues of Neurotensin (8-13)” (J Med Chem, 2018).
Calls of active or inactive are those of the source. No cut-off for these calls is given here. Starred links: 1 amine or outer side, 2 acyl side, 3 side chain; linkers in the order of their positions; H or OH if unused. Positions of bridges follow the written chain, without caps; N, C: chain ends. Non-standard residues stand in square brackets, D forms with d. Residues, ends and D or L forms follow the SMILES beside them. *: point of attachment. X6 = C=CCc1cc(C[C@H](N[*:1])C(=O)[*:2])ccc1O; NMeR = CN[C@@H](CCCNC(=N)N)C(=O)O; X7 = C=CCCCCCCC(=O)*

Columns and labels:
[1] = target: T1, Neurotensin receptor type 1 (Homo sapiens, UniProt P30989); experiment: Displacement of [3H]-neurotensin from NTS1 receptor (unknown origin) after 20 mins by liquid scintillation counting analysis
T1 sequence (P30989 whole entry): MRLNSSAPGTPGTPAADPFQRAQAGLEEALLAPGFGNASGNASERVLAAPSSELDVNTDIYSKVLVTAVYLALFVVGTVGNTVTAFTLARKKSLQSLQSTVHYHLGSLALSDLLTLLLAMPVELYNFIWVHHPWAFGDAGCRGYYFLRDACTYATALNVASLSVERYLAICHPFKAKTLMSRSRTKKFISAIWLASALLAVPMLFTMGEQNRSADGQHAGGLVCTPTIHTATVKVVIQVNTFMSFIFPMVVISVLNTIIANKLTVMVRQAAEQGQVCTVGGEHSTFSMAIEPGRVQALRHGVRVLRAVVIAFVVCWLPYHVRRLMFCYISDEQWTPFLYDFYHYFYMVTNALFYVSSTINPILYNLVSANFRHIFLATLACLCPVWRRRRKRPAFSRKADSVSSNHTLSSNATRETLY

Rattus norvegicus [2] = experiment: Analgesic activity in formalin-induced Sprague-Dawley rat pain model assessed as inhibition of nociceptive response in right hind paw at 30 ug/kg, it measured for 21 to 60 mins; assay type: functional, organism-based
Outline: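 Male Sprague-Dawley rats dosed intrathecally at 30 µg/kg in 0.9% saline; 5 min later, 50 µl of 2% formaldehyde given into the right hind paw plantar surface. Weighted pain score (0-3) recorded per 3-min block over 60 min. Acute phase 0-9 min, inflammatory phase 21-60 min.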

Rattus norvegicus [3] = experiment: Induction of hypothermia in Sprague-Dawley rat assessed as reduction in body temperature at 30 ug/kg, it after 60 mins; assay type: functional, organism-based
Outline: (§1)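 Rectal thermistor temperature in adult Sprague-Dawley rats acclimatized 5 min/day for 3 days. Baseline taken, then readings every 10 min to 60 min after intrathecal dosing in 0.9% saline, at 0.3, 1, 3, 10 and 30 µg/kg for the dose-response series. Single-dose comparisons at 30 µg/kg read only at 60 min. Change from baseline per animal; AUC per dose used for ED50.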

Rattus norvegicus [4] = experiment: Hypotensive activity in Sprague-Dawley rat assessed as reduction in arterial blood pressure in third phase at 0.01 mg/kg, iv measured every second up to 900 secs; assay type: functional, organism-based
Outline: (§2)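 Sprague-Dawley rats anesthetized with ketamine/xylazine (87:13 mg/kg, i.m.) on a heated pad. Compound given i.v. via jugular vein catheter at 0.01 mg/kg (1 mL/kg over 5-10 s); saline as control. Arterial pressure recorded each second for 900 s. Change in mean arterial pressure taken from basal level; n=3-5 rats.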

Rattus norvegicus [5] = experiment: Hypotensive activity in Sprague-Dawley rat assessed as reduction in arterial blood pressure in first phase at 0.01 mg/kg, iv measured every second up to 900 secs
Rattus norvegicus [6] = experiment: Analgesic activity in it dosed Sprague-Dawley rat assessed as increase in tail withdrawal latency measured every 10 mins up to 60 mins by tail flick test; assay type: functional
Outline: (§3)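 Adult male Sprague-Dawley rats (225-300 g), acclimatized 5 min/day for 3 days. Baseline tail-flick latency taken before injection. Dosing under light isoflurane anesthesia, intrathecal at L5-L6, compound in 0.9% saline; saline alone as control. Latency to heat (light beam) read every 10 min up to 60 min. %MPE taken at 10 min post-injection.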

Rattus norvegicus [7] = experiment: Analgesic activity in Sprague-Dawley rat assessed as increase in tail withdrawal latency at 30 ug/kg, it measured at 10 mins post injection by tail flick test relative to control; assay type: functional; outline: as §3
Rattus norvegicus [8] = experiment: Induction of hypothermia in it dosed Sprague-Dawley rat assessed as reduction in body temperature measured every 10 mins up to 60 mins; assay type: functional; outline: as §1
Rattus norvegicus [9] = experiment: Hypotensive activity in Sprague-Dawley rat assessed as reduction in arterial blood pressure in first phase at 0.01 mg/kg, iv measured every second up to 900 secs; assay type: functional; outline: as §2
[10] = target: T1, Neurotensin receptor type 1; experiment: Displacement of [125I]Tyr3-neurotensin from human NTS1 receptor expressed in CHOK1 cell membranes after 60 mins by gamma counting analysis
[11] = target: T1, Neurotensin receptor type 1; experiment: Agonist activity at Galpha13-Rluc2/Gbeta1/GFP10-Ggamma1 fused human NTS1 expressed in CHO-K1 cell membranes assessed as Galpha13 activation after 5 mins by BRET assay; assay type: functional, cell-based
[12] = target: T1, Neurotensin receptor type 1; experiment: Agonist activity at GFP10/beta-arrestin1-Rluc2 fused human NTS1 expressed in CHO-K1 cell membranes assessed as beta-arrestin1 recruitment after 20 mins by BRET assay; assay type: functional, cell-based
[13] = Half life in rat plasma by UPLC-MS analysis; assay type: ADME, cell-free
Outline: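 Quenched with acetonitrile/ethanol (1:1) plus 0.5% nicotinamide, centrifuged and filtered. Parent peptide measured by UPLC-MS; half-life from a one-phase decay fit.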

[14] = target: T1, Neurotensin receptor type 1; experiment: Agonist activity at Galphaq-Rluc2/Gbeta1/GFP10-Ggamma1 fused human NTS1 expressed in CHO-K1 cell membranes assessed as Galphaq activation after 5 mins by BRET assay; assay type: functional, cell-based
[15] = target: T1, Neurotensin receptor type 1; experiment: Agonist activity at GFP10/beta-arrestin2-Rluc2 fused human NTS1 expressed in CHO-K1 cell membranes assessed as beta-arrestin2 recruitment after 20 mins by BRET assay; assay type: functional, cell-based
Rattus norvegicus [16] = experiment: Analgesic activity in Sprague-Dawley rat assessed as increase in tail withdrawal latency at 1 ug/kg, it measured every 10 mins up to 60 mins by tail flick test; assay type: functional, organism-based; outline: as §3
Rattus norvegicus [17] = experiment: Analgesic activity in Sprague-Dawley rat assessed as increase in tail withdrawal latency at 10 ug/kg, it measured every 10 mins up to 60 mins by tail flick test; assay type: functional, organism-based; outline: as §3
Rattus norvegicus [18] = experiment: Analgesic activity in Sprague-Dawley rat assessed as increase in tail withdrawal latency at 30 ug/kg, it measured every 10 mins up to 60 mins by tail flick test; assay type: functional, organism-based; outline: as §3
Rattus norvegicus [19] = experiment: Induction of hypothermia in Sprague-Dawley rat assessed as reduction in body temperature at 0.3 to 30 ug/kg, it after 60 mins; assay type: functional, organism-based; outline: as §1
[20] = target: T1, Neurotensin receptor type 1; experiment: Displacement of [125I]Tyr3-neurotensin from human NTS1 receptor (end Leu 194 residues) expressed in CHO cells; assay type: cell-based
Outline: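 Membranes from CHO-K1 cells stably expressing hNTS1 (15 µg) incubated with 45 pM 125I-[Tyr3]-NT in 50 mM Tris-HCl pH 7.5, 0.2% BSA. Analogue at 10^-11 to 10^-4 M for 60 min at 25°C, then filtration and gamma counting. Nonspecific binding defined with 10^-5 M NT(8-13).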

Compound: CC(C)C[C@H](NC(=O)[C@@H]1CCC(=O)N[C@@H](CCCNC(=N)N)C(=O)N[C@@H](CCCCN)C(=O)N2CCC[C@H]2C(=O)N[C@@H](Cc2c[nH]c3ccccc23)C(=O)N1)C(=O)O (RKPWEL-OH; lactam N-5)
- Ki [1]: 0.19 µM

Compound: CCOC(=O)[C@H](CC(C)C)NC(=O)[C@@H](NC(=O)[C@H](Cc1c[nH]c2ccccc12)NC(=O)[C@H]1CCCN1C(=O)[C@H](CCCCN)NC(=O)[C@@H](N)CCCCN)C(C)(C)C
- Activity (Rattus norvegicus [2]): Active
- deltaT (Rattus norvegicus [3]): 2 °C
- Activity (Rattus norvegicus [4]): Active
- Activity (Rattus norvegicus [5]): Active

Compound: CC[C@H](C)[C@H](NC(=O)[C@@H]1Cc2ccc(O)c(c2)CC=CCNCCC[C@H](N)C(=O)N[C@@H](CCCCN)C(=O)N2CCC[C@H]2C(=O)N1)C(=O)N[C@@H](CC(C)C)C(=O)O [listing 1 of 2 here]
- ED50 (Rattus norvegicus [6]): 4.63 µg/kg
- MPE (Rattus norvegicus [7]): 50%
- ED50 (Rattus norvegicus [8]): 1.96 µg/kg
- Activity (Rattus norvegicus [9]): 25 mmHg

Compound: CC[C@H](C)[C@H](NC(=O)[C@@H]1Cc2ccc(O)c(c2)CC=CCCCCCCC(=O)N[C@@H](CCCCN)C(=O)N2CCC[C@H]2C(=O)N1)C(=O)N[C@@H](CC(C)C)C(=O)O
- Ki [10]: 5.6 µM
- EC50 ([11]; cho-k1): 0.433 µM
- EC50 ([12]; cho-k1): 1.5 µM

Compound: C=CCCCCCCC(=O)N[C@@H](CCCCN)C(=O)N1CCC[C@H]1C(=O)N[C@@H](Cc1ccc(O)c(CC=C)c1)C(=O)N[C@H](C(=O)N[C@@H](CC(C)C)C(=O)O)[C@@H](C)CC (X7-KP[X6]IL-OH)
- Ki [10]: > 10 µM

Compound: CC[C@H](C)[C@H](NC(=O)[C@@H]1Cc2ccc(O)c(c2)CC=CCCCCCC[C@](C)(N)C(=O)N[C@@H](CCCCN)C(=O)N2CCC[C@H]2C(=O)N1)C(=O)N[C@@H](CC(C)C)C(=O)O [listing 1 of 2 here]
- MPE (Rattus norvegicus [7]): 70%
- Activity (Rattus norvegicus [9]): 25 mmHg

Compound: C=CCNCCCC[C@H](N)C(=O)N[C@@H](CCCCN)C(=O)N1CCC[C@H]1C(=O)N[C@@H](Cc1ccc(O)c(CC=C)c1)C(=O)N[C@H](C(=O)N[C@@H](CC(C)C)C(=O)O)[C@@H](C)CC
- half-life [13]: 0.0833 h
- EC50 [14]: 0.007 µM
- EC50 [12]: 0.015 µM
- EC50 [15]: 0.009 µM

Compound: CC[C@H](C)[C@H](NC(=O)[C@@H]1Cc2ccc(O)c(c2)CC=CCCCCCC[C@](C)(N)C(=O)N[C@@H](CCCCN)C(=O)N2CCC[C@H]2C(=O)N1)C(=O)N[C@@H](CC(C)C)C(=O)O [listing 2 of 2 here]
- half-life [13]: 24 h
- EC50 [15]: 0.028 µM

Compound: CCOC(=O)[C@H](CC(C)C)NC(=O)[C@@H](NC(=O)[C@H](Cc1c[nH]c2ccccc12)NC(=O)[C@@H]1CCCN1C(=O)[C@H](CCCCN)NC(=O)[C@@H](N)CCCCN)C(C)(C)C [listing 1 of 2 here]
- MPE (Rattus norvegicus [7]): 75%
- Activity (Rattus norvegicus [9]): 25 mmHg

Compound: CC[C@H](C)[C@H](NC(=O)[C@H]1Cc2ccc(O)c(c2)CC=CCNCCC[C@@H](N)C(=O)N[C@@H](CCCCN)C(=O)N2CCC[C@H]2C(=O)N1)C(=O)N[C@@H](CC(C)C)C(=O)O
- Activity (Rattus norvegicus [6]): Dose-dependent effect
- Activity (Rattus norvegicus [16]): inactive
- Activity (Rattus norvegicus [17]): Active
- Activity (Rattus norvegicus [18]): Active
- Activity (Rattus norvegicus [2]): Active
- Activity (Rattus norvegicus [8]): Dose-dependent effect
- deltaT (Rattus norvegicus [19]): 2 °C
- Activity (Rattus norvegicus [4]): inactive
- Activity (Rattus norvegicus [5]): Active

Compound: CCOC(=O)[C@H](CC(C)C)NC(=O)[C@@H](NC(=O)[C@H](Cc1c[nH]c2ccccc12)NC(=O)[C@@H]1CCCN1C(=O)[C@H](CCCCN)NC(=O)[C@@H](N)CCCCN)C(C)(C)C [listing 2 of 2 here]
- Ki [10]: 0.159 µM

Compound: CC[C@H](C)[C@H](NC(=O)[C@@H]1Cc2ccc(O)c(c2)CC=CCNCCC[C@H](N)C(=O)N[C@@H](CCCCN)C(=O)N2CCC[C@H]2C(=O)N1)C(=O)N[C@@H](CC(C)C)C(=O)O [listing 2 of 2 here]
- half-life [13]: 0.5 to 0.65 h
- EC50 [14]: 0.003 µM
- EC50 [11]: 0.011 µM
- EC50 [12]: 0.004 µM

Compound: CC[C@H](C)[C@H](NC(=O)[C@@H]1Cc2ccc(O)c(c2)CC=CCCNCCCC[C@H](N)C(=O)N[C@@H](CCCCN)C(=O)N2CCC[C@H]2C(=O)N1)C(=O)N[C@@H](CC(C)C)C(=O)O
- half-life [13]: 0.25 h

Compound: CC[C@H](C)[C@H](NC(=O)[C@@H]1Cc2ccc(O)c(c2)CC=CCN(S(=O)(=O)c2ccccc2[N+](=O)[O-])CCCC[C@H](N)C(=O)N[C@@H](CCCCN)C(=O)N2CCC[C@H]2C(=O)N1)C(=O)N[C@@H](CC(C)C)C(=O)O
- half-life [13]: 1.4 h

Compound: CC[C@H](C)[C@H](NC(=O)[C@H]1Cc2ccc(O)c(c2)CC=CCCCCCC[C@](C)(N)C(=O)N[C@@H](CCCCN)C(=O)N2CCC[C@H]2C(=O)N1)C(=O)N[C@@H](CC(C)C)C(=O)O
- Activity (Rattus norvegicus [18]): Active
- Activity (Rattus norvegicus [2]): Active
- deltaT (Rattus norvegicus [3]): 2 °C
- Activity (Rattus norvegicus [4]): inactive
- Activity (Rattus norvegicus [5]): Active

Compound: CC[C@H](C)[C@H](NC(=O)[C@@H]1Cc2ccc(cc2)OCCCCCC(=O)N[C@@H](CCCNC(=N)N)C(=O)N2CCC[C@H]2C(=O)N1)C(=O)N[C@@H](CC(C)C)C(=O)O
- Ki [20]: 0.45 µM

Compound: CC(C)C[C@H](NC(=O)[C@@H]1CCC(=O)NCC(=O)N(C)[C@@H](CCCNC(=N)N)C(=O)N[C@@H](CCCCN)C(=O)N2CCC[C@H]2C(=O)N[C@@H](Cc2c[nH]c3ccccc23)C(=O)N1)C(=O)O (G[NMeR]KPWEL-OH; lactam N-6)
- Ki [1]: 3.5 µM

Compound: CC[C@H](C)[C@H](NC(=O)[C@@H]1Cc2ccc(O)c(c2)CC=CCNCC[C@H](N)C(=O)N[C@@H](CCCCN)C(=O)N2CCC[C@H]2C(=O)N1)C(=O)N[C@@H](CC(C)C)C(=O)O
- half-life [13]: 2.5 h

Compound: CC[C@H](C)[C@H](NC(=O)[C@@H]1Cc2ccc(O)c(c2)CC=CCNCCCC[C@@H](N)C(=O)N[C@@H](CCCCN)C(=O)N2CCC[C@H]2C(=O)N1)C(=O)N[C@@H](CC(C)C)C(=O)O
- half-life [13]: 24 h

Compound: CC[C@H](C)[C@H](NC(=O)[C@@H]1Cc2ccc(O)c(c2)CC=CCCCNCCCC[C@H](N)C(=O)N[C@@H](CCCCN)C(=O)N2CCC[C@H]2C(=O)N1)C(=O)N[C@@H](CC(C)C)C(=O)O
- half-life [13]: 0.3 h

Compound: CC[C@H](C)[C@H](NC(=O)[C@@H]1Cc2ccc(O)c(c2)CC=CCNCCCCCC(=O)N[C@@H](CCCCN)C(=O)N2CCC[C@H]2C(=O)N1)C(=O)N[C@@H](CC(C)C)C(=O)O
- Ki [10]: 0.656 µM
- half-life [13]: 24 h
- EC50 [12]: 0.096 µM
